Screens (PubChem BioAssay)
Hits are enriched below; roughly 4% of the tested compounds scored in any of these assays.
Hsp70 act: Hsp70 transcriptional activators, primary screen, cell-based, HeLa, Hsp70 promoter luciferase, luminescence, 10 µM; activation, % at 10 µM; HeLa Hsp70 promoter luciferase reporter; scaled: vehicle 0, proteasome-inhibitor control 100%; AID 1203, 2008; 200,000 compounds, 0.04% hits;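 active = activation above the mean across all tested compounds plus 3 SD, cutoff set per campaign, cut at about 5.5% in these data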
CHOP inhibitor: inhibitors of CHOP promoter induction, primary screen, cell-based, unfolded protein response, luciferase reporter. CHO-K1 CHOP-promoter luciferase, tunicamycin-induced, 15-18 h. inhibition, % at 10 µM. 220,000 compounds, 3.8% hits. AID 2732, 2010;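 active = compounds that reduced the stress-induced luciferase reporter signal by more than about 70% of percent inhibition, limit read from the data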
S1P3 antag: S1P3 receptor antagonists, primary screen, cell-based | Sphingosine 1-phosphate receptor 3 (Homo sapiens), Q99500 | 170,000 compounds, 0.27% hits | CHO S1P3 NFAT-BLA reporter, FRET fluorescence, antagonist mode | inhibition, % at 4.98 µM | AID 485, 2006;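 active = inhibition above the plate cutoff, the mean inhibition of test wells on that plate plus 3 SD, cut at about 28% in these data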;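 note: cells challenged with S1P at its EC80 of 0.8 µM; blue over green emission ratio from cleaved BLA substrate after 4 h stimulation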
Target sequence (Q99500 whole entry, looked up): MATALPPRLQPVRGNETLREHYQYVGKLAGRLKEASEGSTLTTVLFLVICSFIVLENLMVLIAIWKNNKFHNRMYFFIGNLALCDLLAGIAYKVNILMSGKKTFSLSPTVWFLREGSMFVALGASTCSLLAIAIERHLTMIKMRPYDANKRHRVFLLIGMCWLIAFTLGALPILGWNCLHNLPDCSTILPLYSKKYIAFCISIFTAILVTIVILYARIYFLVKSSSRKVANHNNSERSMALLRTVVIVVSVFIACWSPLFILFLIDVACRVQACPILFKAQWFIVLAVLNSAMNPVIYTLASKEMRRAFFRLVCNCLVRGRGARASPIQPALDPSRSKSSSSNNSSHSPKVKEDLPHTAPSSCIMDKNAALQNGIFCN
MDM2 E3 inh: MDM2-luciferase reporter signal enhancers, primary screen, MDM2 E3 ligase inhibitor project, cell-based, luminescence, 1536-well; cell-based MDM2 ubiquitination luciferase reporter, 2 h; 0 = plate control, 100 = twice control, blank-subtracted; signal enhancement, % at 5 µM; 210,000 compounds, 0.11% hits;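 active = signal enhancement of 30% or more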;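 note: luminescence tracks abundance of the self-degrading MDM2-luciferase fusion protein; higher signal means inhibition of MDM2 E3 ligase activity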
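Test system: stable mammalian line carrying autodegrading MDM2–luciferase fusion reporter; quantity: 2000 cells in each well; times: 4 h cell settling then 2 h compound exposure, 37 °C; detection: luminescence with SteadyLite reagent, 15 min at room temperature; evaluation: percent signal gain over controls, blank-subtracted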
CHOP confirm: retest of CHOP induction inhibitors, confirmation, cell-based. shares compounds with CHOP inhibitor. CHO-CHOP promoter luciferase reporter, tunicamycin-induced, luminescence. inhibition, % at 10 µM. 2,100 compounds, 45% hits. AID 504437, 2011;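 active = mean of three repeat readings of reporter signal inhibition above a set limit, cut at about 70% in these data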
Large screens that a line does not name were inactive (follow-up assays come after a bar, where shown).

Cc1ccc(C(=C2C3C=CC2C2C(=O)NC(=O)C32)c2ccc(C)cc2)cc1 (configuration not stated)	CHOP inhibitor 108 (no result: S1P3 antag) | CHOP confirm inactive
CC1=C/C(=N\OS(=O)(=O)c2ccccc2)C(C)=CC1=O	CHOP inhibitor 111 (no result: S1P3 antag) | CHOP confirm 128
CCOc1ccc(NC(=O)c2ccccc2NC(=O)CN(C)CC(=O)Nc2ccc(C)cc2)cc1	CHOP inhibitor 107 (no result: S1P3 antag) | CHOP confirm inactive
COc1cc2c(cc1/C=C1/NC(=O)N(CC(=O)Nc3ccccc3)C1=O)OCO2	CHOP inhibitor 102 | CHOP confirm inactive
Cc1ccc(Cn2c(-c3nonc3N)nc3ccccc32)cc1	CHOP inhibitor 105 | CHOP confirm inactive
Cc1nc2c(c(=O)n1CCC1=CCCCC1)c1nc3ccccc3nc1n2/N=C/c1ccccc1	none (no result: S1P3 antag)
Cc1ccc(NC(=O)O/N=C/c2c(C)nn(C(C)(C)C)c2C)cc1Cl	CHOP inhibitor 99 (no result: Hsp70 act) | CHOP confirm 120
CN1CCC(N(C)C(=O)c2ccccc2Nc2ccc(SC(F)F)cc2)CC1	none
Cc1ccc(Oc2ccc(OCC(=O)NC(CC(C)C)C(=O)O)cc2)cc1 (configuration not stated)	none
Cc1nc2cc(-c3cccc(F)c3)nn2c(C)c1CCC(=O)N1CCN(c2ccccn2)CC1	none (no result: Hsp70 act)
O=C1C(=C2SCCCS2)CC/C1=C\c1ccc(F)cc1	CHOP inhibitor 108 (no result: S1P3 antag) | CHOP confirm 115
C=CCOC(=O)C1=C(C)NC(SCC)=C(C#N)C1c1ccc(Cl)cc1 (configuration not stated)	CHOP inhibitor 102 (no result: S1P3 antag) | CHOP confirm inactive
CC1CC(C)CN(S(=O)(=O)c2ccc(C(=O)NCc3ccco3)cc2)C1 (configuration not stated)	none
COc1cc(C(=O)ON=C2C(C)=CC(=O)C=C2C)cc(OC)c1OC	CHOP inhibitor 110 (no result: S1P3 antag) | CHOP confirm inactive
O=C(CC1Oc2ccccc2NC1=O)NCCCN1CCN(C2CCCCC2)CC1 (configuration not stated)	none (no result: CHOP inhibitor, MDM2 E3 inh)
CCOc1ccc(NC(=O)CSc2ncc(-c3ccc(F)cc3)n2Cc2ccco2)cc1	none (no result: Hsp70 act, MDM2 E3 inh)
COc1ccc(Br)cc1CN(C)CC(=O)Nc1c(Cl)cccc1Cl	none
O=C(CCl)Nc1cccc(-c2cnc3ccccc3n2)c1	none (no result: CHOP inhibitor, S1P3 antag) | CHOP confirm 84
Clc1ccc(CSc2ncn(-c3ccccc3)n2)cc1	none (no result: S1P3 antag)
CCc1nnc(NC(=O)c2ccc3nc(CC)c(CC)nc3c2)s1	none
Nc1nonc1-c1nc2ccccc2n1Cc1ccc(Cl)cc1	none
Cc1ccc(C(C(=O)NCc2ccco2)N(C(=O)CNC(=O)c2cccs2)c2c(C)cccc2C)cc1 (configuration not stated)	CHOP inhibitor 101 | CHOP confirm 80
CC1=C(C)/C(=N\OS(=O)(=O)c2ccc(C)cc2)C=CC1=O	CHOP inhibitor 108 | CHOP confirm 104
Cc1cc(Nc2ccc(Cl)cc2)nc(NCc2ccccc2)n1	CHOP inhibitor 107 | CHOP confirm 81
Cc1cc(N2CCN(c3ccc([N+](=O)[O-])c4cccnc34)CC2)c2ccccc2n1	CHOP inhibitor 105 | CHOP confirm inactive
CC(C)c1ccccc1NC(=O)CNC(C)c1ccc(F)cc1 (configuration not stated)	none
Cc1cccc2cc3c(N)c(C#N)sc3nc12	CHOP inhibitor 99 | CHOP confirm 70
FC(F)(F)c1cc(-c2cccs2)nc(-n2cc(Br)cn2)n1	CHOP inhibitor 97 (no result: S1P3 antag) | CHOP confirm 73
C=CCn1c(=NC(=O)c2ccc(S(=O)(=O)N3CCCc4ccccc43)cc2)sc2cc(S(N)(=O)=O)ccc21	none
CC(=NCCc1c(C)[nH]c2ccc(C)cc12)C1=C(O)CC(c2ccccc2)CC1=O (configuration not stated)	none
O=C(Nc1nnc(-c2ccc(Cl)cc2)o1)c1nc2ccccc2s1	CHOP inhibitor 104 (no result: S1P3 antag) | CHOP confirm inactive
CN(CC(=O)NC1CCCCCC1)S(=O)(=O)c1cnc[nH]1	none
O=C1C2C3C=CC(C3=C(c3ccccc3)c3ccccc3)C2C(=O)N1CCO (configuration not stated)	none (no result: S1P3 antag)
CCSc1nnc(NC(=O)c2ccc(C)o2)s1	none
CCC(C(=O)OCC(=O)Nc1cccc(C(C)=O)c1)c1ccccc1 (configuration not stated)	none
O=C(/C=C/c1ccccc1)NC(=S)NNC(=O)c1ccco1	none (no result: S1P3 antag)
COc1ccc(C(=O)COc2ccc(C)cc2NC(C)=O)cc1	none (no result: Hsp70 act)
Cc1ccc(C)c(NC(=O)C2CC3c4ccccc4C2c2ccccc23)c1 (configuration not stated)	CHOP inhibitor 99 (no result: S1P3 antag) | CHOP confirm inactive
Cc1cc(NC(=O)C2CC2)n(-c2nc3ccccc3s2)n1	none
Cc1ccc(-c2[nH]ncc2/C=N/n2c(COc3ccccc3)nc3ccccc3c2=O)cc1	CHOP inhibitor 99 | CHOP confirm 108
CCOC(=O)c1ccc(-c2ccc(/C=C(\C#N)C(=O)NCc3cccs3)o2)cc1	CHOP inhibitor 105 | CHOP confirm inactive
Cc1cccc(C(C(N)=O)c2ncc(C(F)(F)F)cc2Cl)c1 (configuration not stated)	none
FC(F)(F)c1cc(-c2cccs2)nc(N2CCOCC2)n1	CHOP inhibitor 100 | CHOP confirm inactive
COc1ccc(C(C(=O)NC2CCCCC2)N(C(=O)CCl)c2ccc(Cl)cc2)cc1 (configuration not stated)	CHOP inhibitor 107 | CHOP confirm inactive
CC1=CCC[C@@H]2[C@@](C)(CC/C(C)=C/C(=O)O)[C@H](C)CC[C@@]12C	CHOP inhibitor 99 (no result: MDM2 E3 inh) | CHOP confirm 112
COc1cccc(/C=C/C(=O)OCC(=O)NCCC2=CCCCC2)c1	none
CCOC(=O)C(CCCOc1cccc(CC)c1)C(=O)OCC	none (no result: S1P3 antag)
CCOC(=O)c1cc(CC)sc1NC(=O)CCC(=O)O	none
CCCCN(CC)C(=O)Cc1cn(C)c2ccccc12	none (no result: S1P3 antag)
N/N=C/C(=N\Nc1ccc(Cl)cc1)C(=O)c1ccncc1	none (no result: Hsp70 act, MDM2 E3 inh)
Cc1ccc(C(=O)c2ccccc2C(=O)O)c(O)c1	none
CCN1/C(=C/C(C)=C/c2sc3ccccc3[n+]2CC)Sc2ccccc21	CHOP inhibitor 110 | CHOP confirm 141
O=C(Nc1nc2ccccc2s1)C1CC(=O)N(c2ccc(Br)cc2)C1 (configuration not stated)	CHOP inhibitor 96 (no result: S1P3 antag) | CHOP confirm inactive
